Only some compounds are listed: those with a hit (about 4.7% of all), similar ones and a draw of the others.
RGS4 act: RGS4 potentiation or activation. HEK293 M3R/inducible RGS4, carbachol calcium flux Fluo4; hits give low values. B-score at 10 µM. 0.92% of 310,000 active. AID 463111;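 active means B-score of the integrated calcium signal more than 4 SD below the library mean, with starting fluorescence not abnormally high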;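 further: negative B-score means reduced calcium response which marks RGS4 activation or potentiation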
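Material: M3R-expressing HEK293 line, RGS4 induced by doxycycline | Schedule: Overnight RGS4 induction, 30 min dye load 37 °C, 20 min compound RT | Measured by: Fluo4 fluorescence kinetic imaging of calcium | Read-out: Integrated calcium ratio converted to B score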
KCC2 mod: modulates chloride dependent transport by human KCC2 | KCC2 cells, thallium flux FluoZin-2 fluorescence | B-score of Tl+ flux slope (higher = more flux/activation; lower = inhibition) at 10 µM | 2.2% of 190,000 active | AID 1456;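 active means thallium flux slope and its plate-corrected score both differing from the plate sample mean at a set confidence after two filtering rounds, in either direction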;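 further: slope of fluorescence scaled to starting intensity during 10 to 20 s after thallium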
MrgX1 allo act: human MrgX1 positive allosteric modulation, primary screen | AID 588675 | B-score at 10 µM | 0.63% of 310,000 active | MrgX1-HEK293, Fluo-4 calcium flux, FDSS; hits give high values | Q96LB2;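 active means plate-corrected calcium response at least 3 library SD above typical, normal starting fluorescence, not activating the receptor alone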;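 further: compound read alongside a low EC10 to EC30 dose of BAM8-22 agonist; peak minus trough fluorescence over baseline measured at the second addition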
Target sequence (Q96LB2 whole entry, looked up): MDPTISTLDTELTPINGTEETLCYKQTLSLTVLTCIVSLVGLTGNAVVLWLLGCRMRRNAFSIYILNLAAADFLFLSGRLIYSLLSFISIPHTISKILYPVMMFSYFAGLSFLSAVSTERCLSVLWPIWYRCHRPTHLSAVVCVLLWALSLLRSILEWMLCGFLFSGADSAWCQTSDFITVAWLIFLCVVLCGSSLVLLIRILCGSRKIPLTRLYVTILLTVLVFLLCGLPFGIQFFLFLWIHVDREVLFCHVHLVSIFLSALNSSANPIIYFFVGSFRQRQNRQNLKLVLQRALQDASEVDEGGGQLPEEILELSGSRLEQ
MrgX1 antagonist: blocks BAM8-22 activation of human MrgX1 receptor; Q96LB2; MRGX1-HEK293 calcium flux, Fluo-4, BAM8-22 antagonism; hits give low values; B-score at 10 µM; 1.3% of 310,000 active;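 active means calcium-response B-score plate-corrected more than 3 library SD below zero, starting fluorescence within 5 deviations, no agonist response on first addition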;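 further: peak minus trough fluorescence over baseline after final BAM8-22 challenge near maximal dose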
RGS4 block: human RGS4 inhibition; B-score at 10 µM; AID 463165; HEK293 M3R/RGS4 inducible, Fluo-4 calcium flux; hits give high values; triggered by carbachol at its EC20; 0.45% of 310,000 active; P49798;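 active means B-score, a plate-corrected calcium signal, over three deviations above library mean, with baseline fluorescence within five deviations of library mean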;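 further: RGS4 expression induced by doxycycline in cells with stable M3 receptor; B-score is computed from the integrated fluorescence ratio over baseline after carbachol; higher B-score means a larger calcium signal and so more RGS4 inhibition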
Target sequence (P49798 whole entry, looked up): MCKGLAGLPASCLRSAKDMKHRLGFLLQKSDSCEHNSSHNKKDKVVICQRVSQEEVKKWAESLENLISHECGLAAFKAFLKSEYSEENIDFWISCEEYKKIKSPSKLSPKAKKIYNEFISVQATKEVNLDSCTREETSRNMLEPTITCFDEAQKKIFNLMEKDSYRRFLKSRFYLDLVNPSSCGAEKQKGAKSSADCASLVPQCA
MrgX1 agonist: human MrgX1 receptor agonism, primary screen. B-score at 10 µM. 0.44% of 310,000 active. MrgX1-HEK293 cells, Fluo-4 calcium fluorescence, agonist mode; hits give high values;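 active means calcium response B-score plate-corrected fluorescence ratio at least 3 library SD, with starting fluorescence B-score inside 5 SD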
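Material: HEK293 cells stably expressing human MrgX1 receptor | Quantity: 15,000 cells per well | Times: Cells plated overnight, dye loaded 0.5 h 37 °C, 0.5 h room temperature | Measured by: Kinetic Fluo-4 NW fluorescence of intracellular calcium | Control set: Positive and negative controls per plate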
MrgX1 ant reconf: confirmation of human MrgX1 receptor antagonists; shares compounds with MrgX1 antagonist; MrgX1-HEK293, BAM8-22 calcium flux, Fluo-4; hits give low values; remaining BAM8-22 calcium response % of control (hits give low values), % at 10 µM; 19% of 2,300 active;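 active means remaining agonist calcium response no higher than 100% minus 3 SD of agonist-only control wells, with starting fluorescence near control levels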;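 further: agonist BAM8-22 given at a near maximal EC90 to ECmax level; peak minus minimum fluorescence divided by baseline after agonist addition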
HEK293 Ca flux: counter-screen for MrgX1 antagonists: effect in parental HEK293 cells; shares compounds with MrgX1 antagonist; Fluo-4 calcium fluorescence, FDSS; fluorescence ratio F(max-min)/F0 at 10 µM; 2% of 4,000 active;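 active means duplicate-averaged calcium fluorescence ratio at least three times the standard deviation of buffer wells, a nonspecific response in parental cells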
HEK293 Ca counter: counter-screen for MrgX1 allosteric activators: effect in parental HEK293 cells; shares compounds with MrgX1 antagonist; parental HEK293 calcium flux, Fluo-4 fluorescence ratio; hits give high values; fluorescence ratio F(max-min)/F0 at 10 µM; 0.4% of 4,000 active;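 active means calcium fluorescence ratio, averaged over duplicates, at least 3 SD of the buffer-well ratio, meaning a nonspecific response in receptor-free cells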;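 further: untransfected parental HEK293 lacking MrgX1 used as counterscreen for MrgX1 allosteric activators; fluorescence change taken during the second addition on a kinetic imager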
HEK293 Ca cntr2: MrgX1 activator counter-screen hit in parental HEK293 cells | Fluo-4 calcium fluorescence (FDSS); hits give high values | fluorescence ratio F(max-min)/F0 at 10 µM | AID 624115 | shares compounds with MrgX1 antagonist | 8.7% of 4,000 active;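 active means calcium fluorescence ratio at least three times the spread of buffer wells, meaning a non-specific response in parental cells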
Starred values were filed as active, the others as inactive; i = inactive; . = not tested or not shown.

SMILES	RGS4 act	KCC2 mod	MrgX1 allo act	MrgX1 antagonist	RGS4 block	MrgX1 agonist	MrgX1 ant reconf	HEK293 Ca flux	HEK293 Ca counter	HEK293 Ca cntr2
c1ccc2c(c1)Cc1cc3ccccc3nc1-2	i	.	i	i	i	i	.	.	.	.
COC(=O)c1ccc2c(c1)NC(=O)c1ccccc1S2	i	.	i	i	i	i	.	.	.	.
CS(=O)(=O)N(CC(=O)NCCSCc1ccco1)c1ccc(Cl)cc1	i	-0.7	i	i	i	i	.	.	.	.
COc1ccc(-c2cn[nH]c2-c2ccc(O)cc2O)cc1OC	i	.	i	i	i	i	.	.	.	.
Cn1ccs/c1=N\S(=O)(=O)c1ccc(F)cc1	i	.	i	-5*	i	i	i	i	i	i
NS(=O)(=O)c1ccc(NC(=O)CSc2ncnc3ccccc23)cc1	i	-0.61	i	i	i	i	.	.	.	.
COc1cc(-c2nnn(CC#N)n2)ccc1OCc1ccccc1	i	-1.3	i	-4.7*	i	i	i	i	i	i
Cc1ccc(NC2CCCN(C(=O)CCN3CCCCO3)C2)cc1C (centres undefined)	i	.	i	i	i	i	.	.	.	.
c1ccc(Nc2nc(NCC3CCCO3)c3ccccc3n2)cc1 (centres undefined)	i	-0.12	i	-5.1*	i	i	38%*	i	i	i
CCOC(=O)C1=C(C)NC(=S)NC1c1ccc(-c2ccc(Cl)cc2)o1 (centres undefined)	i	1.1	i	-4.8*	i	i	i	i	i	i
COc1ccc(CCN2CCCn3c2nc2c3c(=O)n(CC(C)C)c(=O)n2C)cc1OC	i	.	i	-6.1*	i	i	68%*	i	i	i
O=C(Nc1nc2ccccc2s1)Nc1ccc([N+](=O)[O-])cc1Cl	i	.	i	i	i	i	.	.	.	.
OCCN(CCO)c1ccc2ccccc2c1	i	-0.075	i	i	i	i	.	.	.	.
COc1ccccc1N1CCN(CC(O)c2ccc3cc[nH]c3c2)CC1 (centres undefined)	i	0.05	i	-9.8*	i	i	i	i	i	i
CCN1CNC(=S)N(c2cc(C)ccc2C)C1	i	0.37	i	-5.8*	i	i	i	i	i	i
CCn1c(SCC(=O)OC)nc2sc3c(c2c1=O)CC(C)(C)OC3	i	-0.88	i	i	i	i	.	.	.	.
NNC(=S)Nc1ccccc1Cl	i	0.29	i	i	i	i	.	.	.	.
N#Cc1ccc(-c2nc3cc(Cl)ccc3c(=O)n2O)cc1	i	.	i	i	i	i	.	.	.	.
O=C(NCCSCc1ccco1)Nc1cc(Cl)cc(Cl)c1	i	-1.2	i	-5.4*	i	i	68%*	i	i	i
C=CCn1c(=O)c2ccccc2n2c(=S)[nH]nc12	i	.	i	i	i	i	.	.	.	.
O=C(O)c1ccccc1NS(=O)(=O)c1cccc(-n2sc3ccccc3c2=O)c1	i	.	i	-6.3*	i	i	44%*	i	i	i
COc1ccc(/C=C/C(=O)Nc2cccc(F)c2)cc1S(=O)(=O)N1CCOCC1	i	-0.19	i	i	i	i	.	.	.	.
Cc1cc(C(=O)CSc2nc3ccccc3[nH]2)c(C)n1CC1CCCO1 (centres undefined)	i	-0.45	i	-8.1*	i	i	9.7%*	i	i	i
Cc1cc(C)n(-c2nnc(C)n2N)n1	i	.	i	-5.9*	i	i	85%*	i	i	i
Cc1ccc(N2CC(C(=O)N3CCCCCC3)CC2=O)cc1 (centres undefined)	i	.	i	i	i	i	.	.	.	.
SMILES	RGS4 act	KCC2 mod	MrgX1 allo act	MrgX1 antagonist	RGS4 block	MrgX1 agonist	MrgX1 ant reconf	HEK293 Ca flux	HEK293 Ca counter	HEK293 Ca cntr2
COc1cc2c(cc1OC)CN(C(=O)c1ccc(OC)c(S(=O)(=O)N3CCOCC3)c1)CC2	i	.	i	-5.1*	i	i	i	i	i	i
CC(OC(=O)c1ccncc1)C(=O)NC1CCCC1 (centres undefined)	i	0.88	i	-10*	i	i	i	i	i	i
CC(C)(C)n1nnnc1C(c1cc2cc3c(cc2[nH]c1=O)OCO3)N1CCN(c2ccccc2)CC1 (centres undefined)	i	0.01	i	-7*	i	i	i	i	i	i
Cc1occc1C(=O)Nc1sc2c(c1C(N)=O)CCCCC2	i	0.019	i	-6.5*	i	i	i	i	i	i
Cc1cc(C(=O)NNC(=O)CN2C(=O)NC(C)(c3ccccc3)C2=O)c(C)o1 (centres undefined)	i	.	i	i	i	i	.	.	.	.
CCOC(=O)c1c(-c2ccccc2)csc1NC(=S)N(CC)CC	i	-0.77	.	.	i	.	.	.	.	.
COc1ccc(-c2nc(C3CCCCC3)c3cc(OC)ccc3n2)cc1	i	.	i	-5*	i	i	i	i	i	i
CCN(CC)CCNC(=O)CCc1c(C)nc2c(c(C)nn2-c2ccc(C)cc2)c1C	i	.	i	i	i	i	.	.	.	.
CN(C)C(CNC(=O)c1ccc(NS(=O)(=O)c2ccc(F)cc2)cc1)c1ccco1 (centres undefined)	i	.	i	-6.1*	i	i	i	i	i	i
NCC(O)COCCC12CC3CC(CC(C3)C1)C2 (centres undefined)	i	0.88	i	i	i	i	.	.	.	.
CCC(=O)c1c[nH]c(C(=O)N2CCOCC2)c1	i	.	i	i	i	i	.	.	.	.
COc1cc(COc2ccc3c(C)c(Cc4ccccc4)c(=O)oc3c2)cc(OC)c1OC	i	.	i	i	i	i	.	.	.	.

Source: PubChem BioAssay
